{"data": "Experimental data from different studies", "target": "Vascular endothelial growth factor receptor 2 (KDR, Homo sapiens, UniProt P35968)"}
{"read-out": "cell-free assay", "concentration": "1 µM", "quantity": "remaining signal", "value": "41%", "Structure (SMILES)": "C#Cc1cnc(Nc2ccnc(CO)c2)nc1Nc1ccccc1S(C)(=O)=NC#N (stereo not shown)"}
{"read-out": "binding", "technique": "competition with immobilised ligand", "concentration": "1 µM", "quantity": "remaining binding", "value": "85%", "Structure (SMILES)": "Cc1ccc(NC(=O)c2ccnc(C(F)(F)F)c2)cc1-c1cc(OCCO)nc(N2CCOCC2)c1"}
{"read-out": "enzyme activity", "action": "inhibitor", "technique": "TR-FRET", "concentration": "40 µM", "quantity": "inhibition", "value": "8.3%", "Structure (SMILES)": "C[C@@H]1O[C@@H](O[C@H]2[C@H](Oc3cc(O)c4c(=O)cc(-c5ccc(O)cc5)oc4c3)O[C@H](CO)[C@@H](O)[C@@H]2O)[C@H](O)[C@H](O)[C@H]1O"}
{"read-out": "enzyme activity", "action": "inhibitor", "concentration": "1 µM", "quantity": "inhibition", "value": "67%", "Structure (SMILES)": "CO[C@@H]1[C@H](N(C)C(=O)c2ccccc2)C[C@H]2O[C@]1(C)n1c3ccccc3c3c4c(c5c6ccccc6n2c5c31)C(=O)NC4"}
{"read-out": "cell-free assay", "technique": "competition with immobilised ligand", "concentration": "25 µM", "quantity": "remaining binding", "value": "96%", "Structure (SMILES)": "N#Cc1ccc(NC(=O)Nc2ccccc2)cc1"}
{"read-out": "binding", "concentration": "1 µM", "quantity": "remaining binding", "value": "103%", "Structure (SMILES)": "COc1ccc2oc(-c3ccc4nc(N)oc4c3)c/c(=N\\c3ccccc3NC(=O)CCN)c2c1"}
{"read-out": "binding", "technique": "competition with immobilised ligand", "concentration": "1 µM", "quantity": "remaining binding", "value": "59%", "Structure (SMILES)": "COc1ccc2[nH]c3c4[nH]c5ccc(OC)cc5c4c4c(c3c2c1)C(=O)NC4=O"}
{"read-out": "binding", "technique": "competition with immobilised ligand", "concentration": "0.5 µM", "quantity": "remaining binding", "value": "95%", "Structure (SMILES)": "CCCCC(=O)Nc1ccc(-c2ccc3ncn(CCC)c(=O)c3c2)cn1"}
{"read-out": "enzyme activity", "action": "inhibitor", "technique": "TR-FRET", "concentration": "40 µM", "quantity": "inhibition", "value": "83.9%", "Structure (SMILES)": "O=C(O)[C@H]1O[C@@H](Oc2cc(O)c3c(=O)cc(-c4ccc(O)c(O)c4)oc3c2)[C@H](O)[C@@H](O)[C@@H]1O"}
{"read-out": "enzyme activity", "action": "inhibitor", "concentration": "1 µM", "quantity": "inhibition", "value": "0%", "Structure (SMILES)": "CC#CC(=O)N1CCC[C@H]1c1nc(-c2ccc(C(=O)Nc3ccccn3)cc2)c2c(N)nccn12"}
